Results published in paper PMC3226999 (Food chemistry, 2012).
Entries after “also recorded” stand apart in the source; their conditions may differ.

Assays:
[1] = test system: caspase-3 and −7 activity in MDA-MB-231 cells; experiment: Caspase-Glo 3/7 luminometric assay in cells; format: cell-based, human; settings: for reduction of staurosporine-induced caspase-3/−7 activity: 1 μM staurosporine plus flavonoid 200, 100, 25 μM, 24 h (Figure 3B); for caspase-3 or −7 activity in treated cells versus DMSO control: 200 μM flavonoid or 1 μM staurosporine, 24 h (Figure 3A)
Outline: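 MDA-MB-231 cells were grown in high-glucose DMEM with 10% BGS at 37 °C and 5% CO2. They were seeded at 0.5 × 10^4 cells/well, then treated after 24 h with test compound and/or staurosporine for 24 h. Alternatively, medium was replaced with 200 μM compound plus 1 μM staurosporine just before assay. Caspase-3/7 activity was read by Caspase-Glo 3/7 luminescence as fold activation over DMSO-treated cells (n=3, standard error of margin, t-test).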

[2] = test system: purified recombinant caspase-1, −3, and −7; experiment: Preliminary survey of inhibition of purified recombinant activated caspases; format: biochemical; settings: for inhibition of purified caspase-1, −3, or −7 activity: 200 μM, 100 μM, 50 μM flavonoid (Figure 4); for caspase specificity: among caspase-1, −3, −7
recombinant caspase-3 = biological target: T1, recombinant caspase-3 (Homo sapiens, UniProt P42574); format: biochemical
T1 sequence (P42574 29-175 limits assumed): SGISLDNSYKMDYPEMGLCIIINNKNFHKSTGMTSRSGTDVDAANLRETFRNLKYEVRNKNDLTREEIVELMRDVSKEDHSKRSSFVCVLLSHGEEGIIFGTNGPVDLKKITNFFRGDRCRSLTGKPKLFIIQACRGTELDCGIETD
T1 sequence (P42574 176-277 limits assumed): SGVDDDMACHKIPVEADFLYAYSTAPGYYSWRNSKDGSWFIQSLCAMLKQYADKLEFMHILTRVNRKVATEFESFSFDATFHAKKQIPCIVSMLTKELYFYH

Structure (SMILES) | reduction of staurosporine-induced caspase-3/−7 activity [1] | caspase-3 or −7 activity in treated cells versus DMSO control [1] | inhibition of purified caspase-1, −3, or −7 activity [2] | type of caspase inhibition ([2]; Lineweaver-Burk plots, caspase-1, −3, −7) | caspase specificity [2] | IC50 (recombinant caspase-3)
O=c1cc(-c2ccc(O)cc2)oc2cc(O)cc(O)c12 [Apigenin, apigenin] | reduction in activity was dose dependent | decrease in caspase-3 or −7 activity | did not exhibit strong dose-dependent inhibition | – | – | –
O.Oc1cc(O)c2c(c1)O[C@H](c1ccc(O)c(O)c1)[C@@H](O)C2 [Catechin, catechin] | – | – | did not exhibit strong dose-dependent inhibition | – | – | –
O=c1cc(-c2ccccc2)oc2cc(O)cc(O)c12 [Chrysin, chrysin] | – | – | did not exhibit strong dose-dependent inhibition | – | – | –
O=c1c(-c2ccc(O)cc2)coc2cc(O)ccc12 [Daidzein, daidzein] | – | – | did not exhibit strong dose-dependent inhibition; also recorded: unable to inhibit caspase activity | – | – | –
O=c1c(-c2ccc(O)cc2)coc2cc(O)cc(O)c12 [Genistein, genistein] | – | – | unable to inhibit caspase activity | – | – | –
O=c1c(O)c(-c2ccc(O)cc2)oc2cc(O)cc(O)c12 [Kaempferol, kaempferol] | reduction in activity was dose dependent | decrease in caspase-3 or −7 activity | significant, dose-dependent inhibition | – | – | –
O=c1cc(-c2ccc(O)c(O)c2)oc2cc(O)cc(O)c12 [Luteolin, luteolin] | reduction in activity was dose dependent | decrease in caspase-3 or −7 activity | significant, dose-dependent inhibition | – | – | –
O=c1c(O)c(-c2cc(O)c(O)c(O)c2)oc2cc(O)cc(O)c12 [Myricetin, myricetin] | able to reduce the staurosporine-induced activity | – | significant, dose-dependent inhibition; also recorded: one of the more potent inhibitors | competitive | specificity for caspase-1 | 25 µM
O=C1C[C@@H](c2ccc(O)cc2)Oc2cc(O)cc(O)c21 [Narigenin, naringenin] | – | – | did not exhibit strong dose-dependent inhibition | – | – | –
O=c1c(O)c(-c2ccc(O)c(O)c2)oc2cc(O)cc(O)c12 [Quercetin, quercetin] | able to reduce the staurosporine-induced activity | increase caspase-3 or −7 activity only slightly | significant, dose-dependent inhibition | – | specificity for caspase-3 | –
CN[C@@H]1C[C@H]2O[C@@](C)([C@@H]1OC)n1c3ccccc3c3c4c(c5c6ccccc6n2c5c31)C(=O)NC4 [Staurosporine, staurosporine, reference compound] | – | very strong caspase-3 or −7 activation | – | – | – | –
